This is an account of results in ChEMBL document CHEMBL1287788, “2-aminohydroxamic acid derivatives as inhibitors of Bacillus cereus phosphatidylcholine preferred phospholipase C PC-PLC(Bc)” (Bioorg Med Chem, 2010).

In general, IC50 refers to the concentration that inhibits the measured activity by half. A high value points to a need for much substance. The Ki is a dissociation constant, usually derived from enzyme kinetics or from competition with a known ligand.

Series [1] has as its target T1, Phospholipase C (Bacillus cereus, UniProt P09598).
T1 sequence (P09598 whole entry): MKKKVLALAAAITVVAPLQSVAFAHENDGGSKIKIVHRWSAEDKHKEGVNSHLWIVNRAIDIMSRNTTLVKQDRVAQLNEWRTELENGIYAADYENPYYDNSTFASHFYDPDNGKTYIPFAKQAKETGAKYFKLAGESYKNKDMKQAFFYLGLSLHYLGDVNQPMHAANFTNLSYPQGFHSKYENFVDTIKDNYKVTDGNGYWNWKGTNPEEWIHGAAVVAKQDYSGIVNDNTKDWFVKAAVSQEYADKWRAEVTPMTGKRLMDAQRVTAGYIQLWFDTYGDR
The series can be described thus: Inhibition of Bacillus cereus phosphatidylcholine preferred phospholipase C after 100 seconds. Summed up:
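Bacillus cereus PC-PLC activity measured by a coupled read-out: phosphorylcholine released by the enzyme is hydrolysed by alkaline phosphatase, and the freed phosphate ions are quantified. Substrate was 1,2-di-n-hexanoyl-sn-glycero-3-phosphocholine at 2 mM final, below its CMC of 11.1 mM. Compound CMC values were determined so the assay ran under non-micellar conditions.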

Series [2] is described as follows: Cytotoxicity against human A549 cells after 24 hrs by MTT assay. In kind it is cell-based. The conditions noted are these: read-out: LD50.
Series [3] is described as follows: Critical micelle concentration of the compound. In kind it is physicochemical.
Series [4] concerns the target T1, Phospholipase C. The series can be described thus: Uncompetitive inhibition of Bacillus cereus phosphatidylcholine preferred phospholipase C by Dixon plot analysis.
In series [5] the target is T1, Phospholipase C. The series can be described thus: Non-competitive inhibition of Bacillus cereus phosphatidylcholine preferred phospholipase C by Dixon plot analysis.
In series [6] the target is T1, Phospholipase C. The series can be described thus: Mixed-type inhibition of Bacillus cereus phosphatidylcholine preferred phospholipase C by Dixon plot analysis.
Series [7] deals with T2, Phospholipase C (Bacillus cereus) (UniProt P09598).
T2 sequence (whole entry): T1 sequence (P09598 whole entry)
Briefly: Irreversible inhibition of Bacillus cereus phosphatidylcholine preferred phospholipase C assessed as residual activity after 10 mins.

On to `CCCCCCC(N)C(=O)N(CC[N+](C)(C)C)OCc1ccccc1.Cl.[Cl-]` (centres undefined), for which the IC50 against Phospholipase C [1] is over 500 µM. Also, in series [2], the CC50 at 24 h was over 100 µM. The compound also returned a CMC in series [3] of over 500 µM.
For `CCCCCCC(NC(=O)OC(C)(C)C)C(=O)N(CC[N+](C)(C)C)OCc1ccccc1.[I-]` (centres undefined), at Phospholipase C [1], the midpoint of inhibition, the IC50, lay at 56 µM. For the same compound, the CC50 at 24 h in series [2] was over 100 µM. Also, in series [3], the CMC is over 500 µM.
In the same order, the values of `CCCCCCC(N)C(=O)N(CCCN(C)C)OCc1ccccc1.Cl.Cl` (centres undefined) are over 500 µM, over 100 µM and 158 µM.
`CCCCCCCCCCCCCCCCCCC(NC(=O)OC(C)(C)C)C(=O)N(CC[N+](C)(C)C)OCc1ccccc1.[I-]` (centres undefined): the CC50 at 24 h in series [2] is 25.1 µM. In series [3], this compound came in with a CMC of 75 µM.
On to `CCCCCCCCCCC(N)C(=O)N(CCC[N+](C)(C)C)OCc1ccccc1.Cl.[Cl-]` (centres undefined), for which, at Phospholipase C [1], the IC50 came out at 50 µM. In addition, in series [2], the CC50 at 24 h came to 43.4 µM. For the same compound, the CMC in series [3] amounted to 141 µM.
Consider `CCCCCCCCCCCCCCCCCCC(N)C(=O)N(O)CC[N+](C)(C)C.Cl.[Cl-]` (centres undefined), for which, on Phospholipase C [1], the IC50 came to 4 µM. For the same compound, the CC50 at 24 h in series [2] is 52.7 µM. This compound also returned a CMC in series [3] of 50 µM.
In the case of `CCCCCCC(NC(=O)OC(C)(C)C)C(=O)N(CCCN(C)C)OCc1ccccc1` (centres undefined), the IC50 against Phospholipase C [1] is 77 µM. Further, the CC50 at 24 h in series [2] was 21 µM. The compound also displayed a CMC in series [3] of 75 µM.
In the same order, the values of `CCCCCCC(N)C(=O)N(CCC[N+](C)(C)C)OCc1ccccc1.Cl.[Cl-]` (centres undefined) are 100 µM, over 100 µM and 210 µM.
With `CCCCCCCCCCC(N)C(=O)N(O)CCCN(C)C.Cl.Cl` (centres undefined), at Phospholipase C [1], it took 100 µM to reach half-maximal inhibition (IC50). For the same compound, the CC50 at 24 h in series [2] turned out to be 40 µM. The compound further had a CMC in series [3] of 79 µM.
Taken in the same sequence, the figures for `CCCCCCCCCCCCCCC(N)C(=O)N(CC[N+](C)(C)C)OCc1ccccc1.Cl.[Cl-]` (centres undefined) were 4 µM, 75.3 µM and 90 µM.
On Phospholipase C [1], `CCCCCCC(NC(=O)OC(C)(C)C)C(=O)N(CCC[N+](C)(C)C)OCc1ccccc1.[I-]` (centres undefined) displayed an IC50 of 78 µM. Moreover, the CC50 at 24 h in series [2] is over 100 µM. In addition, the CMC in series [3] was determined as 221 µM.
As for `CCCCCCCCCCCCCCC(N)C(=O)N(O)CC[N+](C)(C)C.Cl.[Cl-]` (centres undefined), half-maximal inhibition at Phospholipase C [1] (IC50) required 2 µM. For the same compound, the CC50 at 24 h in series [2] came to 100 µM. The compound further showed a CMC in series [3] of 120 µM.
The compound `CCCCCCCCCCC(NC(=O)OC(C)(C)C)C(=O)N(CC[N+](C)(C)C)OCc1ccccc1.[I-]` (centres undefined) gave an IC50 against Phospholipase C [1] of 5 µM. The CC50 at 24 h in series [2] turned out to be 28.2 µM. The compound also showed a CMC in series [3] of over 500 µM.
In turn, `CCCCCCC(N)C(=O)N(O)CCC[N+](C)(C)C.Cl.[Cl-]` (centres undefined) showed an IC50 on Phospholipase C [1] of over 500 µM. In addition, in series [2], the CC50 at 24 h is over 100 µM. This compound registered a CMC in series [3] of over 500 µM.
The compound `CCCCCCCCCCC(N)C(=O)N(O)CC[N+](C)(C)C.Cl.[Cl-]` (centres undefined) registered an IC50 at Phospholipase C [1] of 40 µM. Besides, the CC50 at 24 h in series [2] was over 100 µM. Besides, in series [3], the CMC is over 500 µM. Moreover, on Phospholipase C [4], the Ki was 12 µM.
The compound `CCCCCCC(N)C(=O)N(O)CC[N+](C)(C)C.Cl.[Cl-]` (centres undefined) came in with an IC50 on Phospholipase C [1] of 500 µM. Also, the CC50 at 24 h in series [2] was over 100 µM. In series [3], this compound had a CMC of over 500 µM.
In turn, `CCCCCCCCCCC(N)C(=O)N(CCCN(C)C)OCc1ccccc1.Cl.Cl` (centres undefined) returned an IC50 at Phospholipase C [1] of 32 µM. Moreover, the CC50 at 24 h in series [2] turned out to be 7 µM. In series [3], this compound came in with a CMC of 8 µM.
As for `CCCCCCCCCCC(NC(=O)OC(C)(C)C)C(=O)N(CCCN(C)C)OCc1ccccc1` (centres undefined), on Phospholipase C [1], the IC50 stood at 8 µM. Moreover, the CC50 at 24 h in series [2] was found to be 6 µM. The CMC in series [3] came to 10 µM. Moreover, on Phospholipase C [5], the Ki came out at 2.5 µM.
`CCCCCCCCCCC(N)C(=O)N(CC[N+](C)(C)C)OCc1ccccc1.Cl.[Cl-]` (centres undefined) returned an IC50 against Phospholipase C [1] of 10 µM. For the same compound, in series [2], the CC50 at 24 h came out at 76.1 µM. This compound yielded a CMC in series [3] of over 500 µM.
At Phospholipase C [1], `CCCCCCC(N)C(=O)N(O)CCCN(C)C.Cl.Cl` (centres undefined) returned an IC50 of over 500 µM. Moreover, the CC50 at 24 h in series [2] was over 100 µM. Besides, the CMC in series [3] is over 500 µM.
For `CCCCCCCCCCCCCCCCCCC(N)C(=O)N(CC[N+](C)(C)C)OCc1ccccc1.Cl.[Cl-]` (centres undefined), the midpoint of inhibition against Phospholipase C [1], the IC50, lay at 4 µM. Besides, the CC50 at 24 h in series [2] is 29 µM. Besides, in series [3], the CMC stood at 10 µM.
As to `CCCCCCCCCCC(NC(=O)OC(C)(C)C)C(=O)N(CCC[N+](C)(C)C)OCc1ccccc1.[I-]` (centres undefined), in series [2], the CC50 at 24 h was determined as 17 µM. The compound further had a CMC in series [3] of 40 µM. The compound further displayed a Ki on Phospholipase C [6] of 2.5 µM.
Regarding `CCCCCCCCCCCCCCC(NC(=O)OC(C)(C)C)C(=O)N(CC[N+](C)(C)C)OCc1ccccc1.[I-]` (centres undefined), in series [2], the CC50 at 24 h turned out to be 27.6 µM. Also, the CMC in series [3] is over 500 µM. In series [7], the Activity came out at 100%.
On to `CCCCCCCCCCC(N)C(=O)N(O)CCC[N+](C)(C)C.Cl.[Cl-]` (centres undefined), for which inhibition at Phospholipase C [1] was half-maximal at 58 µM (IC50). In addition, in series [2], the CC50 at 24 h was over 100 µM. In addition, in series [3], the CMC is 97 µM. The compound further returned a Ki on Phospholipase C [6] of 26 µM.
